These results are taken from PMC4021451 (Journal of medicinal chemistry, 2012).

The subject of series [1] is A2780 (ovarian carcinoma) cells. The experiment in a line: EZ4U viability assay in resistance models, A2780. Type of series: cell-based. The conditions noted are these: read-out: IC50 A2780, 96 h exposure. Summed up: (§1)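 Cells were seeded at 2 × 10^3 per well and allowed to recover for 24 h. Test compound was then added in growth medium and exposed for 96 h. Viable cell proportion was read with the EZ4U kit. Media, all with 10% FBS: SW1573 and 2R120 in DMEM, A2780 and A2780/cis in RPMI 1640, P31 in MEM. Cells were grown at 37 °C in 5% CO2.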

The nature of series [2]: Reversed-phase HPLC lipophilicity. The format is physicochemical. The conditions noted are these: RP-HPLC, C18, methanol/15 mM aqueous formic acid, extrapolated to 100% H2O, 25 °C. In a few lines: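 Isocratic runs on a silica-based C18 column (4.6 mm × 250 mm), with methanol/15 mM aqueous formic acid from 5:95 to 50:50 depending on compound polarity. Flow 1.00 mL/min, UV 210 nm. […] Each compound ran at least twice in at least three mobile-phase compositions. log kw came from linear extrapolation of log k' versus methanol fraction.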

A further series deals with A2780 cells. The experiment in a line: Total Pt uptake levels by ICP-MS. The format is cell-based. Particulars: 2 h drug exposure. Summed up:
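A2780 cells (4 × 10^5 per well) settled for 24 h, then were exposed to test compound for 2 h at 37 °C. After two ice-cold PBS washes, cells were lysed in tetramethylammonium hydroxide and diluted in 0.6 N HNO3. Pt was measured by ICP-MS against matrix-matched standards with 1 ppb indium internal standard and corrected for a cell-free blank well. Values are relative mean and SD from at least two independent experiments.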

Series [3] deals with A2780/cis cells (cisplatin-selected subline). The experiment in a line: EZ4U viability assay in resistance models, A2780/cis. Type of series: cell-based. The conditions noted are these: for IC50: read-out: IC50 A2780/cis, EZ4U assay, 96 h exposure. Summed up:
as §1

The subject of series [4] is SW1573 cells (chemosensitive parental non-small-cell lung cancer line). The experiment in a line: EZ4U viability assay in resistance models, SW1573. The format is cell-based, human. Particulars: read-out: IC50 SW1573, 96 h exposure. In a few lines:
as §1

Series [5] relates to CH1 (ovarian carcinoma) cells. The experiment in a line: MTT cytotoxicity assay, CH1 cells. The format is cell-based, human. The conditions noted are these: read-out: IC50 CH1, 96 h exposure, mean ± SD. In a few lines:
(§2)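 Cells were seeded in MEM at 1.5 × 10^3 (CH1), 4.0 × 10^3 (A549) or 2.5 × 10^3 (SW480) per well, given 24 h to resume exponential growth, then exposed to serial dilutions for 96 h. Medium was replaced with RPMI 1640 plus MTT in PBS (5 mg/mL solution) for 4 h, then DMSO. OD was read at 550 nm. At least three independent experiments were run, with triplicates per concentration.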

Series [6] relates to P31/cis cells (cisplatin-resistant subline). In words: EZ4U viability assay in resistance models, P31/cis. The conditions noted are these: read-out: IC50 P31/cis, 96 h exposure. The format is cell-based. In a few lines:
as §1

Series [7] has as its system SW480 (colon adenocarcinoma) cells. In words: MTT cytotoxicity assay, SW480 cells. The conditions noted are these: read-out: IC50 SW480, 96 h exposure, mean ± SD. Type of series: cell-based, human. Summed up:
as §2

The subject of another series is P31 (mesothelioma) cells. The experiment in a line: EZ4U viability assay in resistance models, P31. Type of series: cell-based. Particulars: read-out: IC50 P31, 96 h exposure. In a few lines: as §1
Series [8] deals with ABCC1-overexpressing 2R120 cells. The experiment in a line: EZ4U viability assay in resistance models, 2R120. The format is cell-based, human. The conditions noted are these: read-out: IC50 2R120, 96 h exposure. In a few lines:
as §1

In series [9] the test system is A549 (non-small-cell lung carcinoma) cells. The experiment in a line: MTT cytotoxicity assay, A549 cells. The format is cell-based, human. The conditions noted are these: read-out: IC50 A549, 96 h exposure, mean ± SD. In a few lines:
as §2

As to `CC(=O)[O-].CC(=O)[O-].N.NC1CCCCC1.[Cl-].[Cl-].[Pt+4]` [satraplatin, (OC-6-43)-diacetatoamminedichlorido(cyclohexylamine)platinum(IV)], the IC50 amounted to 0.5 ± 0.3 µM in [1] and 5.7 ± 0.2 µM in [3]. Moreover, in [2], the log kw was 1.79 ± 0.01. Further, in the series with A2780 cells, the “Cellular drug uptake (total Pt levels)” value is “enhanced drug uptake”. Further, in series [3] (A2780/cis versus A2780), the “-fold resistance A2780/cis” value worked out at 11.4 fold.

In the case of `N.N.[Cl][Pt][Cl]` [cisplatin], the IC50 in [4] is 6.5 ± 0.1 µM; in series [5], 0.16 ± 0.03 µM; in series [6] it was above 20 µM; in series [7] it was 3.5 ± 0.3 µM; in series [3], 3.7 ± 0.3 µM; in the series on P31 (mesothelioma) cells, 4 ± 0.3 µM. In [8], the IC50 is above 20 µM.

For “(OC-6-54)-Dichlorido(N,N-dimethylethane-1,2-diamine)-hydroxidomethoxidoplatinum(IV) [1b]”, the IC50 came to 2.5 ± 0.2 µM in series [5], 73 ± 3 µM in series [9] and 40 ± 14 µM in series [7]. The log kw in series [2] is recorded as 0.09 ± 0.01.
